Calls of active or inactive are those of the source. The rule behind the calls is not given here.
How the values were obtained:
[1] = biological target: T1, Peroxisome proliferator-activated receptor alpha (Homo sapiens, UniProt Q07869); test: Agonist activity at human recombinant PPARalpha by transactivation of TK-MH100x4-LUC reporter gene in HEK293 cells; format: functional, cell-based
T1 sequence (Q07869 whole entry): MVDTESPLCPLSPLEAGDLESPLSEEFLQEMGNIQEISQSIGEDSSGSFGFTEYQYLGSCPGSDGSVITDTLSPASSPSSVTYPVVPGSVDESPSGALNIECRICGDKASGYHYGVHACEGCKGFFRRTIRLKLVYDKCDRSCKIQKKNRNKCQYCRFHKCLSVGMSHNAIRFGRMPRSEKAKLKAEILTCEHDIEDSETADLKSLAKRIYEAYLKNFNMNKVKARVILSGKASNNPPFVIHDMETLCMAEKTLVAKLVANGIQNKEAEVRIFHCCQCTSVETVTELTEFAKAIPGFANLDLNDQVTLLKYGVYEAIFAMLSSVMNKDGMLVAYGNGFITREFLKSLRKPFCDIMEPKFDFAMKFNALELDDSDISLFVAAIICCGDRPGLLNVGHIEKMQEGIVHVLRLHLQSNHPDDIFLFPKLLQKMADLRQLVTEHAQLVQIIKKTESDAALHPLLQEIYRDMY
In short: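 GAL4 fusion of the human PPARα receptor (CMX-GAL4N-hPPARα) with the TK-MH100x4-LUC reporter, plus CMX β-galactosidase for normalization. HEK293 cells were grown in DMEM with 5% FBS at 37 °C and 5% CO2 and transfected by calcium phosphate coprecipitation. Compounds were added 8 h after transfection. Luciferase was read by luminometer, normalized to β-galactosidase, and averaged over three repeat experiments.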

[2] = biological target: T2, Peroxisome proliferator-activated receptor alpha (Homo sapiens) (UniProt Q07869); test: Activity at human recombinant PPARalpha by transactivation of TK-MH100x4-LUC reporter gene in HEK293 cells at 10 uM; format: cell-based
T2 sequence (whole entry): T1 sequence (Q07869 whole entry)

[3] = biological target: T3, Peroxisome proliferator-activated receptor delta (Homo sapiens) (UniProt Q03181); test: Activity at human recombinant PPARdelta by transactivation of TK-MH100x4-LUC reporter gene in HEK293 cells at 10 uM; format: cell-based
T3 sequence (whole entry): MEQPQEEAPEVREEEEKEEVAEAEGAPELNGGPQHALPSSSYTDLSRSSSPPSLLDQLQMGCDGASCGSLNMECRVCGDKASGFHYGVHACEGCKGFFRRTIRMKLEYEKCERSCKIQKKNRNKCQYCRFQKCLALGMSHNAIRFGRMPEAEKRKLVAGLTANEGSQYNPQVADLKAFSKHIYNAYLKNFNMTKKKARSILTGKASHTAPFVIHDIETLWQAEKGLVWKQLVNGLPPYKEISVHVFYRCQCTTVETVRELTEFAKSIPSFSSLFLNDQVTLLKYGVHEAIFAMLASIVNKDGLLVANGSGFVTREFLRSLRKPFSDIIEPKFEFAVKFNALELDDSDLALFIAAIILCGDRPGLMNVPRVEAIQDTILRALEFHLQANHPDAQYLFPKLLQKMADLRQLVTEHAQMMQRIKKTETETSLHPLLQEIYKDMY

[4] = biological target: T4, Vitamin D3 receptor (Homo sapiens) (UniProt P11473); test: Activity at human recombinant VDR by transactivation of TK-MH100x4-LUC reporter gene in HEK293 cells at 10 uM; format: cell-based
T4 sequence (whole entry): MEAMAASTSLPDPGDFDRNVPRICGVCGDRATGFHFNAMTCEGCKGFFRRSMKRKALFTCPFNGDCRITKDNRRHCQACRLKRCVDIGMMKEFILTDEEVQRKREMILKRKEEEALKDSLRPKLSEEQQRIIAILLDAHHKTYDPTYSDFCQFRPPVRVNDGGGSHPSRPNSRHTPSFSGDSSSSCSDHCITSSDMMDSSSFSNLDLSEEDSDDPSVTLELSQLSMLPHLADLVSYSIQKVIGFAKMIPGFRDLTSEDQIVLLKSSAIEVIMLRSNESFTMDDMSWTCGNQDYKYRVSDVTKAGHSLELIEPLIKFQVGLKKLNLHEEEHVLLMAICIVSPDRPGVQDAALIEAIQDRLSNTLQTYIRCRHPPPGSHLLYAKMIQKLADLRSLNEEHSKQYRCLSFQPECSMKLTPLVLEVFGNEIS

[5] = biological target: T5, Oxysterols receptor LXR-alpha (Homo sapiens) (UniProt Q13133); test: Activity at human recombinant LXRalpha by transactivation of TK-MH100x4-LUC reporter gene in HEK293 cells at 10 uM; format: cell-based
T5 sequence (whole entry): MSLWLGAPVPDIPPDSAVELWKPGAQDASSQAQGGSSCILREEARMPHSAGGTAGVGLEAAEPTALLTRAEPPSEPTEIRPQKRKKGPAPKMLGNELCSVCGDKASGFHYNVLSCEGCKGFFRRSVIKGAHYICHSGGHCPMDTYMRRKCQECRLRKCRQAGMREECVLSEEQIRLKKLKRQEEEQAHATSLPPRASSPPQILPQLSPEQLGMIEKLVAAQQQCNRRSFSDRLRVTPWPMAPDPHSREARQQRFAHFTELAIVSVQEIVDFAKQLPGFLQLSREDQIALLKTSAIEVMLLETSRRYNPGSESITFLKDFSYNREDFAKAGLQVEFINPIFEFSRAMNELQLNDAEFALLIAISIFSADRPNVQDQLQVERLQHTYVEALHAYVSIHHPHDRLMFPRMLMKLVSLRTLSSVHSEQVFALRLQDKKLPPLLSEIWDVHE

[6] = biological target: T6, Retinoic acid receptor RXR-alpha (Homo sapiens) (UniProt P19793); test: Activity at human recombinant RXRalpha by transactivation of TK-MH100x4-LUC reporter gene in HEK293 cells at 10 uM; format: cell-based
T6 sequence (whole entry): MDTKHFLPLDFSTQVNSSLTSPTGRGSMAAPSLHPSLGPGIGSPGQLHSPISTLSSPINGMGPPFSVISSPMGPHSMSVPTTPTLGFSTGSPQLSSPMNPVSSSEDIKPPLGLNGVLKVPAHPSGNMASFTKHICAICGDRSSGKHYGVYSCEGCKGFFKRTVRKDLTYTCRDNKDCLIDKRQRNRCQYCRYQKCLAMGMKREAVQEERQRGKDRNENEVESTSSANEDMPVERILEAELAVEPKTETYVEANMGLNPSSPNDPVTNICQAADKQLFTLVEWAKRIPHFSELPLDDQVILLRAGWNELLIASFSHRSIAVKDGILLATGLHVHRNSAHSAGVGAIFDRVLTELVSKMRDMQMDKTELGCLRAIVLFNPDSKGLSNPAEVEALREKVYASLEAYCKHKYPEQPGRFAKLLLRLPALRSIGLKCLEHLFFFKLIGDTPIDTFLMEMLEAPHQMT

[7] = biological target: T7, Bile acid receptor (Homo sapiens) (UniProt Q96RI1); test: Activity at human recombinant FXR by transactivation of TK-MH100x4-LUC reporter gene in HEK293 cells at 10 uM; format: cell-based
T7 sequence (whole entry): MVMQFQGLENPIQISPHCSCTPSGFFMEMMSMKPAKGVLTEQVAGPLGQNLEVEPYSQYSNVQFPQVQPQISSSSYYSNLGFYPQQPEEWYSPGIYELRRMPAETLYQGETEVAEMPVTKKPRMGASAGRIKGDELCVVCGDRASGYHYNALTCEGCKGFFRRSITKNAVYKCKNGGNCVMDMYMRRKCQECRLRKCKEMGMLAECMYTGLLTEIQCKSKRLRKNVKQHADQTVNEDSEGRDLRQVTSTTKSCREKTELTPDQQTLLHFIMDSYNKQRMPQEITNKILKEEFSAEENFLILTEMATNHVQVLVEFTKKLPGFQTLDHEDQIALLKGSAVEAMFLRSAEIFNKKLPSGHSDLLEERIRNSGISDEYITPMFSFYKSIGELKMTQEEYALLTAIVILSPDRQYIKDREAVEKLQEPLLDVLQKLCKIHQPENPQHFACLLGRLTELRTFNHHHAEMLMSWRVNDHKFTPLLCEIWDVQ

[8] = biological target: T8, Retinoic acid receptor alpha (Homo sapiens) (UniProt P10276); test: Activity at human recombinant RARalpha by transactivation of TK-MH100x4-LUC reporter gene in HEK293 cells at 10 uM; format: cell-based
T8 sequence (whole entry): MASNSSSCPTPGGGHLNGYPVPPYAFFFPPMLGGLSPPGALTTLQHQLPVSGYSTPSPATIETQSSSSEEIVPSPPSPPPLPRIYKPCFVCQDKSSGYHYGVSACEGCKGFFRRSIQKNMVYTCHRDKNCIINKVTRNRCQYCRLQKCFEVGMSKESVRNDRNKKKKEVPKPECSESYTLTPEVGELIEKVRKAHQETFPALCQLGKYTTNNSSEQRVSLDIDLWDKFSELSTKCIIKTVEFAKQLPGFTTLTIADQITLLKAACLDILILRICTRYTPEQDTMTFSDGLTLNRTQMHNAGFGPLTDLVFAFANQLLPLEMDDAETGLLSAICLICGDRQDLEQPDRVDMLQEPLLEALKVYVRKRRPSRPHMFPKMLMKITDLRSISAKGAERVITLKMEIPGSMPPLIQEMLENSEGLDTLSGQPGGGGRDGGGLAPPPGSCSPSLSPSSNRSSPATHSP

[9] = biological target: T9, Peroxisome proliferator-activated receptor gamma (Homo sapiens) (UniProt P37231); test: Activity at human recombinant PPARgamma by transactivation of TK-MH100x4-LUC reporter gene in HEK293 cells at 10 uM; format: cell-based
T9 sequence (whole entry): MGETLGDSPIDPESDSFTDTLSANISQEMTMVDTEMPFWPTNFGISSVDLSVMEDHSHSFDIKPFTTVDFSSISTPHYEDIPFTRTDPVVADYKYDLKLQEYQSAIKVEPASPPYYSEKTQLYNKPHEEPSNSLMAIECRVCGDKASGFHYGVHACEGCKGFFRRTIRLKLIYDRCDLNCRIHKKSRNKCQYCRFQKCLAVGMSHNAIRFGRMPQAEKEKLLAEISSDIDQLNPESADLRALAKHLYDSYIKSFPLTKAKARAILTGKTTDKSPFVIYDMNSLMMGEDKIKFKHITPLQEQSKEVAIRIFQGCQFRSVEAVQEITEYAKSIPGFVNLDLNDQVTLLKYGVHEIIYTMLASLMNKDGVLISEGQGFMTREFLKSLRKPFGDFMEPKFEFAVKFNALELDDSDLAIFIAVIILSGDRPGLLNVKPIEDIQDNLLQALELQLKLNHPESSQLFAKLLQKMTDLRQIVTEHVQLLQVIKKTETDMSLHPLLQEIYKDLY

Bile acid receptor = biological target: T10, Bile acid receptor (Homo sapiens, UniProt Q96RI1); test: (§1) Agonist activity at human recombinant FXR by transactivation of TK-MH100x4-LUC reporter gene in HEK293 cells; format: functional, cell-based
T10 sequence (Q96RI1 whole entry): T7 sequence (whole entry)

[10] = biological target: T7, Bile acid receptor (Homo sapiens); test: as §1; format: functional, cell-based

## CC(C)(Oc1ccc(C(=O)c2ccc(Cl)cc2)cc1)C(=O)O [FENOFIBRIC ACID]
[1]
  EC50: 9.2 µM

## CCC(CC)(c1ccc(OCC(=O)O)c(C)c1)c1ccc(OCc2c(-c3c(Cl)cccc3Cl)noc2C(C)C)c(C)c1
[2]
  Activity: inactive
[3]
  Activity: inactive
[4]
  Activity: inactive
[5]
  Activity: inactive
[6]
  Activity: inactive
[7]
  Activity: Active
[8]
  Activity: inactive
[9]
  Activity: inactive
Bile acid receptor
  EC50: 3.4 µM

## CCC(Oc1ccc(C2(c3ccc(OC(CC)C(=O)O)c(C)c3)CCCCC2)cc1C)C(=O)O (stereo not given)
[2]
  Activity: Active
[3]
  Activity: inactive
[4]
  Activity: inactive
[5]
  Activity: inactive
[6]
  Activity: inactive
[1]
  EC50: 3.5 µM
[7]
  Activity: inactive
[8]
  Activity: inactive
[9]
  Activity: inactive

## CCC(CC)(c1ccc(NCC(O)CO)c(C)c1)c1ccc(OCc2c(-c3c(Cl)cccc3Cl)noc2C(C)C)c(C)c1 (stereo not given)
[10]
  Activity: Active
